# Calls of active or inactive are those of the source. No cut-off for these calls is given here.
# Tests used:
# Rattus norvegicus [1] = test: Uterotrophic effects in rats following 3 x 0.1 mg s.c. over 72h.; format: functional, Uterus
# Summary of the method: (§1)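 Immature Sprague-Dawley female rats, 21–23 days old, seven to nine per group, injected s.c. on 3 consecutive days with test compound suspended in 0.2 mL propylene glycol–saline (1:1 v/v). Vehicle-only controls. Autopsy 24 h after the final dose, uterine wet weight recorded. Agonist activity computed as (C₀ − V)(100)/(E − V), with E the E₂-alone mean.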
# Rattus norvegicus [2] = test: Estrogenicity in rats following 3 x 0.1 mg s.c. over 72h.; format: functional; summary of the method: as §1
# Rattus norvegicus [3] = test: Anti-uterotrophic effects in rats following 3 x 0.1 mg s.c. over 72h.; format: functional
# Summary of the method: (§2)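 Immature female Sprague-Dawley rats (21–23 days), groups of seven to nine, given test compound suspended in 0.2 mL propylene glycol–saline (1:1 v/v) s.c. daily for 3 consecutive days, plus 1 μg E₂ per animal at a separate site. Controls got E₂ plus vehicle. Uterine wet weight taken at autopsy 24 h after the last injection. Inhibition computed as (E − C₁)(100)/(E − V).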
# Rattus norvegicus [4] = test: Inhibition of E2 effects in rats by 0.1 mg s.c.; format: functional; summary of the method: as §2
# [5] = biological target: T1, Estrogen receptor (Rattus norvegicus) (UniProt P06211+Q62986); test: Relative binding against estrogen receptor of rat uterine cytosol by [2-4-3H] estradiol.; format: protein assay
# Summary of the method: (§3)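 Uterine cytosol (1 uterine equiv/mL) from immature rats primed s.c. with 1 μg E₂ for 3 days, incubated 18 h at 4 °C with [³H]E₂ (5 × 10⁻⁹ M) and test compound (10⁻⁴–10⁻⁹ M) in triplicate. Medium was Tris-HCl/EDTA/azide buffer, pH 7.4, with 7% DMF. Free ligand removed with charcoal-dextran for 20 min before scintillation counting. Results expressed relative to E₂ = 100, mean ± SD of ≥3 determinations.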
# Rattus norvegicus [6] = test: Estrogenicity in rats following 3 x 1 mg s.c. over 72h.; format: functional; summary of the method: as §1
# Rattus norvegicus [7] = test: Inhibition of E2 effects in rats by 1 mg s.c.; format: functional; summary of the method: as §2
# Rattus norvegicus [8] = test: Uterotrophic effects in rats following 3 x 1 mg s.c. over 72h.; format: functional, Uterus; summary of the method: as §1
# Rattus norvegicus [9] = test: Anti-uterotrophic effects in rats following 3 x 1 mg s.c. over 72h.; format: functional; summary of the method: as §2
# [10] = biological target: T1, Estrogen receptor (Rattus norvegicus); test: Relative binding affinity against estrogen receptor of rat uterine cytosol by [2-4-3H] estradiol; No detectable affinity at 100 uM.; summary of the method: as §3
Structure (SMILES),RBA [5],RBA [10],Uterine weight (Rattus norvegicus [1]),Estrogenic effect (Rattus norvegicus [2]),Uterine weight (Rattus norvegicus [3]),Inhibition (Rattus norvegicus [4]),Estrogenic effect (Rattus norvegicus [6]),Inhibition (Rattus norvegicus [7]),Uterine weight (Rattus norvegicus [8]),Uterine weight (Rattus norvegicus [9])
C/C(=C(/C(=O)c1ccc(OCCN2CCCC2)cc1)c1ccccc1)c1ccccc1,0.008%,–,30.6 mg,38%,43.1 mg,26%,–,–,–,–
O=C(c1ccccc1)c1c(-c2ccc(O)cc2)oc2ccccc12,0.12%,–,–,–,–,–,0%,0%,13.7 mg,47.4 mg
O=C(c1ccc(O)cc1)c1c(-c2ccccc2)oc2ccccc12,5.3%,–,–,–,–,–,10%,0%,16.3 mg,50.7 mg
COc1ccc(-c2c(-c3ccccc3)oc3cc(O)ccc23)cc1,0.01%,–,–,–,–,–,–,–,–,–
c1ccc(-c2coc(-c3ccccc3)c2-c2ccc(OCCN3CCCC3)cc2)cc1,0.84%,–,26.4 mg,31%,53.9 mg,0%,–,–,–,–
Oc1ccc(-c2oc3cc(O)ccc3c2-c2ccc(O)cc2)cc1,7.8%,–,–,–,–,–,22%,30%,21.2 mg,39.6 mg
O=C(c1ccccc1)c1c(-c2ccc(O)cc2)oc2cc(O)ccc12,0.72%,–,–,–,–,–,35%,0%,26.6 mg,43.2 mg
Oc1ccc(-c2c(-c3ccccc3)coc2-c2ccccc2)cc1,4.5%,–,16.7 mg,0%,42.8 mg,0%,–,–,–,–
O=C(c1ccc(O)cc1)c1c(-c2ccc(O)cc2)oc2ccccc12,1.7%,–,–,–,–,–,0%,0%,13.1 mg,59.3 mg
O=C(/C(=C\c1ccccc1)c1ccccc1)c1ccc(O)cc1,0.06%,–,22.2 mg,33%,70.4 mg,0%,–,–,–,–
O=C(c1ccc(O)cc1)c1oc2cc(O)ccc2c1-c1ccc(O)cc1,2.7%,–,–,–,–,–,31%,23%,26.3 mg,48.3 mg
Cl.O=C(c1ccccc1)c1c(-c2ccc(OCCN3CCCC3)cc2)oc2ccccc12,0.3%,–,–,–,–,–,38%,58%,27.7 mg,29.6 mg
C/C(=C(\C(=O)c1ccc(O)cc1)c1ccccc1)c1ccccc1,0.54%,–,19.8 mg,0%,47.3 mg,14%,–,–,–,–
C/C(=C(/C(=O)c1ccc(O)cc1)c1ccccc1)c1ccccc1,3.6%,–,46.4 mg,83%,44.7 mg,21%,–,–,–,–

# Second part, led by results:
RBA [5],RBA [10],Structure (SMILES),Uterine weight (Rattus norvegicus [1]),Estrogenic effect (Rattus norvegicus [2]),Uterine weight (Rattus norvegicus [3]),Inhibition (Rattus norvegicus [4]),Estrogenic effect (Rattus norvegicus [6]),Inhibition (Rattus norvegicus [7]),Uterine weight (Rattus norvegicus [8]),Uterine weight (Rattus norvegicus [9])
1.8%,–,O=C(/C(=C/c1ccccc1)c1ccccc1)c1ccc(O)cc1,49.4 mg,68%,78.1 mg,0%,–,–,–,–
0.24%,–,C/C(=C(\C(=O)c1ccc(OCCN2CCCC2)cc1)c1ccccc1)c1ccccc1,18 mg,0%,46.6 mg,16%,–,–,–,–
1.6%,–,Oc1ccc(-c2c(-c3ccccc3)oc3cc(O)ccc23)cc1,–,–,–,–,0%,0%,14.6 mg,46.5 mg
0.01%,–,COc1ccc2c(-c3ccc(OCCN4CCCC4)cc3)c(-c3ccccc3)oc2c1,–,–,–,–,57%,0%,35.4 mg,61.4 mg
3%,–,Oc1ccc(-c2coc(-c3ccccc3)c2-c2ccccc2)cc1,48.9 mg,100%,57.6 mg,0%,–,–,–,–
–,inactive,c1ccc(-c2occ(-c3ccc(OCCN4CCCC4)cc3)c2-c2ccccc2)cc1,35.6 mg,61%,52.1 mg,0%,–,–,–,–
0.01%,–,O=C(c1ccc(OCCN2CCCC2)cc1)c1c(-c2ccccc2)oc2ccccc12,–,–,–,–,0%,0%,16.7 mg,56.1 mg
2.1%,–,O=C(c1ccc(O)cc1)c1c(-c2ccccc2)oc2cc(O)ccc12,–,–,–,–,25%,37%,22.4 mg,38 mg
0.01%,–,COc1ccc2c(-c3ccc(O)cc3)c(-c3ccccc3)oc2c1,–,–,–,–,–,–,–,–

# From ChEMBL document CHEMBL1124544, “Structure-activity relationship of antiestrogens: a study using triarylbutenone, benzofuran, and triarylfuran analogues as models for triarylethylenes and triarylpropenones” (1989)
